Reference: ChEMBL document CHEMBL1157565, “Discovery of 1-[3-(4-bromo-2-methyl-2h-pyrazol-3-yl)-4-methoxyphenyl]-3-(2,4-difluorophenyl)urea (nelotanserin) and related 5-hydroxytryptamine2A inverse agonists for the treatment of insomnia” (J Med Chem, 2010)
pIC50, pKi: −log10 of the molar value. The source made the active and inactive calls. The calls are words filed in the database; no cut-off is given here.

Assays:
[1] = biological target: T1, 5-hydroxytryptamine receptor 2A (Homo sapiens, UniProt P28223); assay: Activity at human 5HT2A receptor expressed in HEK293 cells assessed as [3H]inositol phosphate production by scintillation counting; type: functional, cell-based; conditions: for IC50: read-out: pIC50 (converted)
T1 sequence (P28223 whole entry): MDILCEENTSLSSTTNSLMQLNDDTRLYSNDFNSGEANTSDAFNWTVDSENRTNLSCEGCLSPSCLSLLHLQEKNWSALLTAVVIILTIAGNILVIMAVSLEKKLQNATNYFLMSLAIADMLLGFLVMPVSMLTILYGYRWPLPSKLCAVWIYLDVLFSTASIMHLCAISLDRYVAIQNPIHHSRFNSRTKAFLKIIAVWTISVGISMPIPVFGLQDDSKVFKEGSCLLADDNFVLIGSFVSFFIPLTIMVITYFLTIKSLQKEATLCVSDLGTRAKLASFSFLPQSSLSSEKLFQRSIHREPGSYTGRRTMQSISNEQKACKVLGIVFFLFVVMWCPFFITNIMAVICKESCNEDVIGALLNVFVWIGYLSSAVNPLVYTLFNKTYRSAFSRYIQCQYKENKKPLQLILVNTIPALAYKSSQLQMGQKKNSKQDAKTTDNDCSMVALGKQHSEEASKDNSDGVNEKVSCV
In short: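 HEK-293 cells transiently transfected with a mutated, constitutively active h5-HT2A receptor, labeled 18 h with […] [3H]myoinositol in serum- and myoinositol-free DMEM. Then 3 h at 37 °C in HBSS with LiCl (10 mM final), pargyline and compound. Lysis with ice-cold 0.1 M formic acid; total [3H]IP separated on AG1-X8 resin and counted by scintillation. Inverse-agonist pIC50.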

[2] = biological target: T1, 5-hydroxytryptamine receptor 2A; assay: Displacement of [3H]DOI from human recombinant 5HT2A receptor expressed in HEK293 cells by scintillation counting; type: cell-based; conditions: in the assay text read “[125I]DOI” for “[3H]DOI”
In short: (§1)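 Crude membranes (5-25 μg protein) from HEK293 cells stably expressing human 5-HT2A or 5-HT2C. Radioligand [125I]DOI at 0.5 nM final; 10 μM cold DOI defines nonspecific binding. Buffer 20 mM HEPES pH 7.4, 10 mM MgCl2; 1 h at room temperature. Eight concentrations (1 pM–10 μM), each in triplicate. Vacuum filtration on GF/C, Tris wash, scintillation counting; pKi.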

[3] = biological target: T2, 5-hydroxytryptamine receptor 2C (Homo sapiens, UniProt P28335); assay: Displacement of [3H]DOI from human recombinant 5HT2C receptor expressed in HEK293 cells by scintillation counting; type: cell-based; conditions: in the assay text read “[125I]DOI” for “[3H]DOI”; in short: as §1
T2 sequence (P28335 whole entry): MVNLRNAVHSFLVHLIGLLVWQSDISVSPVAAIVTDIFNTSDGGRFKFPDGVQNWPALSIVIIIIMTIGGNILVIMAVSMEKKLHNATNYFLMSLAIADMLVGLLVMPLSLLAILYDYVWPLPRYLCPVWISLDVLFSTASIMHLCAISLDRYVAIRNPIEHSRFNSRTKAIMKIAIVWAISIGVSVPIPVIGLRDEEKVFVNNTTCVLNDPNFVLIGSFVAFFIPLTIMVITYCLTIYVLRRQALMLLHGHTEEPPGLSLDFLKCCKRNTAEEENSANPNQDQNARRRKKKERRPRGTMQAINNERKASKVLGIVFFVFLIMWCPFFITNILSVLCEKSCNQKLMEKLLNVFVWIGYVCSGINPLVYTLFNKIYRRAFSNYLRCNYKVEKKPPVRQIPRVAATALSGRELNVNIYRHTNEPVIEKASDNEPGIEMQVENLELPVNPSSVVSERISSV

[4] = biological target: T2, 5-hydroxytryptamine receptor 2C; assay: Displacement of [125I]DOI from human recombinant 5HT2C receptor expressed in HEK293 cells by scintillation counting
[5] = biological target: T1, 5-hydroxytryptamine receptor 2A; assay: Displacement of [125I]DOI from human recombinant 5HT2A receptor expressed in HEK293 cells by scintillation counting
[6] = system: Rattus norvegicus; assay: Effect on behavioral activity in Wistar rat assessed as decrease in number of non-rapid eye movement bouts at 1.4 mg/kg, po after 2 hrs; type: functional, organism-based; parameters: dose 1.4 mg/kg
In short: (§2)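 Male Wistar rats (300 ± 25 g) implanted for continuous EEG/EMG recording, 1 week recovery. Repeated-measures design: each rat received each treatment, including 80% Tween-80 vehicle, in random order by oral gavage. Non-REM sleep parameters scored hourly after dosing; at least five rats per compound.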

[7] = Tmax in Wistar rat at 1.4 mg/kg, po; type: ADME, organism-based; parameters: dose 1.4 mg/kg, route oral; conditions: in vivo
In short: (§3)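 Male Wistar rats, fasted overnight, single oral dose in 80% Tween-80/20% water. Jugular vein blood sampled serially over 24 h ([…]); sodium-heparin plasma stored at -70 °C, quantified by HPLC/MS/MS (LLOQ 1 ng/mL, ULOQ 2000 ng/mL). n = 2-3 animals; noncompartmental analysis; values as mean ± SD.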

[8] = Cmax in Wistar rat at 1.4 mg/kg, po; type: ADME, organism-based; parameters: dose 1.4 mg/kg, route oral; conditions: in vivo; in short: as §3
[9] = Half life in Wistar rat at 1.4 mg/kg, po; type: ADME, organism-based; parameters: dose 1.4 mg/kg, route oral; conditions: in vivo; in short: as §3
[10] = AUC (0 to infinity) in Wistar rat at 1.4 mg/kg, po; type: ADME, organism-based; parameters: time infinity, dose 1.4 mg/kg, route oral; conditions: plasma; in short: as §3
[11] = system: Rattus norvegicus; assay: Effect on behavioral activity in po dosed Sprague-Dawley rat assessed as reversal of DOI-induced inhibition of rearing behavior; type: functional
In short: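 Adult male Sprague-Dawley rats dosed orally with compound 45 min before DOI (0.3 mg/kg), which lowers rearing. Fifteen minutes later, rearing recorded in photocell-monitored locomotor activity cages. A dose-response curve for reversal of DOI-induced rearing decrease yields an ED50.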

[12] = system: Rattus norvegicus; assay: Effect on behavioral activity in Wistar rat assessed as increase in non-rapid eye movement delta power at 1.4 mg/kg, po after 4 hrs; type: functional, organism-based; parameters: dose 1.4 mg/kg; in short: as §2
[13] = system: Rattus norvegicus; assay: Effect on behavioral activity in Wistar rat assessed as increase in non-rapid eye movement bout length at 1.4 mg/kg, po after 1 hrs; type: functional, organism-based; parameters: dose 1.4 mg/kg; in short: as §2
[14] = biological target: 5-hydroxytryptamine receptor 2A (Rattus norvegicus, UniProt P14842); assay: Displacement of [125I]DOI from rat recombinant 5HT2A receptor by scintillation counting
Sequence of 5-hydroxytryptamine receptor 2A (Rattus norvegicus, UniProt P14842) (P14842 whole entry): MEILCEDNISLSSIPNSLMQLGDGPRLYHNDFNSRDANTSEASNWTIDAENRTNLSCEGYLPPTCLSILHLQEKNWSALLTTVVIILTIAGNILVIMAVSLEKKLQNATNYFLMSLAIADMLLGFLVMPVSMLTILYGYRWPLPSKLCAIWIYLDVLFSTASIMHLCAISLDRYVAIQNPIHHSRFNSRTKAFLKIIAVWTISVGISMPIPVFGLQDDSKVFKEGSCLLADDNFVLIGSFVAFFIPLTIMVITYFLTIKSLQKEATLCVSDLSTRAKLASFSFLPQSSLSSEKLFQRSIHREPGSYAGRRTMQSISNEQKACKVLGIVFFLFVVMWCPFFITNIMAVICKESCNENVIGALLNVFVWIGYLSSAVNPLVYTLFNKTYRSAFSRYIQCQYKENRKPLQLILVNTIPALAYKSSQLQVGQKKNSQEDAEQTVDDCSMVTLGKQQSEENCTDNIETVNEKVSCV

[15] = system: Rattus norvegicus; assay: Effect on behavioral activity in Wistar rat assessed as increase in non-rapid eye movement delta power at 1.4 mg/kg, po after 1 hr; type: functional, organism-based; parameters: dose 1.4 mg/kg; in short: as §2
[16] = system: Rattus norvegicus; assay: Effect on behavioral activity in Wistar rat assessed as increase in non-rapid eye movement delta power at 1.4 mg/kg, po after 2 hrs; type: functional, organism-based; parameters: dose 1.4 mg/kg; in short: as §2

COc1ccc(NC(=O)Nc2ccc(OC)c(-c3c(Br)cnn3C)c2)cc1
IC50 [1]: 0.398 nM | pKi [2]: 9.30 | pKi [3]: 6.90

Cn1ncc(Br)c1-c1cc(NC(=O)Nc2ccc(Cl)cc2)ccc1OCc1ccc(Cl)cc1
IC50 [1]: 12.6 nM | pKi [2]: 7.70 | pKi [3]: 6.60

COc1ccc(NC(=O)Nc2ccc(F)c(F)c2)cc1-c1c(Cl)cnn1C
IC50 [1]: 0.501 nM | pKi [2]: 9.60 | pKi [3]: 7.60

COc1ccc(NC(=O)Nc2cccc(Cl)c2)cc1-c1c(Br)cnn1C
IC50 [1]: 0.398 nM | pKi [2]: 9.60 | pKi [3]: 7.80

Cn1ncc(Br)c1-c1cccc(NC(=O)Nc2ccc(Cl)cc2)c1
pIC50 [1]: 7.72

CCOc1ccc(NC(=O)Nc2ccc(Cl)cc2)cc1-c1c(Br)cnn1C
pKi [2]: 9.60 | pKi [3]: 8.70

COc1ccc(NC(=O)Nc2ccc(N(C)C)cc2)cc1-c1c(Br)cnn1C
IC50 [1]: 50.1 nM | pKi [2]: 8.80 | pKi [4]: 6.40

COc1ccc(NC(=O)Nc2cc(C(F)(F)F)cc(C(F)(F)F)c2)cc1-c1c(Cl)cnn1C
IC50 [1]: 3.98 nM | pKi [2]: 9.00 | pKi [4]: 7.20

COc1ccc(NC(=O)Nc2ccc(Cl)cc2)cc1-c1ccnn1C
IC50 [1]: 1 nM | pKi [3]: 6.80

COc1ccc(NC(=O)Nc2ccc(Br)cc2)cc1-c1c(Br)cnn1C
IC50 [1]: 0.501 nM | pKi [2]: 9.60 | pKi [4]: 8.40

COc1ccc(NC(=O)Nc2ccc(Cl)cc2Cl)cc1-c1c(Br)cnn1C
IC50 [1]: 1.26 nM | pKi [2]: 9.70 | pKi [3]: 7.60

COc1ccc(NC(=O)Nc2ccc(F)cc2F)cc1-c1c(Cl)cnn1C
IC50 [1]: 1 nM | pKi [5]: 9.20 | pKi [4]: 6.50

CC(C)Oc1ccc(NC(=O)Nc2ccc(Cl)cc2)cc1-c1c(Br)cnn1C
IC50 [1]: 1.58 nM | pKi [3]: 8.00 | pKi [5]: 9.50

COc1ccc(NC(=O)Nc2cccc(F)c2)cc1-c1c(Br)cnn1C
IC50 [1]: 0.794 nM | pKi [5]: 9.50 | pKi [4]: 7.40

COc1ccc(NC(=O)Nc2ccc(Cl)cc2C(F)(F)F)cc1-c1c(Br)cnn1C
IC50 [1]: 2.51 nM | pKi [2]: 9.30 | pKi [3]: 6.90

COc1ccc(NC(=O)Nc2ccc(F)cc2F)cc1-c1c(Br)cnn1C [NELOTANSERIN]
Activity [6]: Active | IC50 [1]: 0.631 nM | pKi [3]: 6.80 | Tmax [7]: 3 h | Cmax [8]: 44 ng/mL | half-life [9]: 3 h | AUC(0-inf) [10]: 298 ng·h/mL | ED50 [11]: 0.7 mg/kg | Activity [12]: Active | Activity [13]: Active | pKi [14]: 8.30 | pKi [5]: 9.20

COc1ccc(NC(=O)Nc2cc(F)cc(F)c2)cc1-c1c(Br)cnn1C
IC50 [1]: 1.26 nM | pKi [3]: 7.80 | pKi [5]: 9.50

COc1ccc(NC(=O)Nc2ccc(C(C)C)cc2)cc1-c1c(Br)cnn1C
IC50 [1]: 2.51 nM | pKi [3]: 7.60 | pKi [5]: 9.50

COc1ccc(NC(=O)Nc2ccccc2F)cc1-c1c(Br)cnn1C
pKi [2]: 9.00 | pKi [4]: 6.40

COc1ccc(NC(=O)Nc2ccc(F)cc2)cc1-c1c(Br)cnn1C(C)C
IC50 [1]: 1 nM | pKi [2]: 9.60 | pKi [4]: 8.40

COc1ccc(NC(=O)Nc2cccc(C(C)=O)c2)cc1-c1c(Br)cnn1C
IC50 [1]: 3.98 nM | pKi [2]: 8.60 | pKi [3]: 6.60

COc1ccc(NC(=O)Nc2ccc(Cl)c(C(F)(F)F)c2)cc1-c1c(Br)cnn1C
IC50 [1]: 0.794 nM | pKi [5]: 9.50 | pKi [4]: 8.50

Cn1ncc(Br)c1-c1cc(NC(=O)Nc2ccc(Cl)cc2)ccc1OCc1ccccc1
IC50 [1]: 7.94 nM | pKi [2]: 8.30 | pKi [3]: 6.80

Cn1ncc(Br)c1-c1cccc(NC(=O)Nc2ccc(OC(F)(F)F)cc2)c1
pIC50 [1]: 6.92

Cn1ncc(Br)c1-c1cc(NC(=O)Nc2ccc(Cl)cc2)ccc1OC(F)(F)F
IC50 [1]: 15.8 nM | pKi [2]: 9.10 | pKi [3]: 7.80

Cn1ncc(Br)c1-c1cc(NC(=O)Nc2ccc(Cl)cc2)ccc1O
pKi [3]: 7.30 | pKi [5]: 9.40

COc1ccc(NC(=O)Nc2ccc(F)cc2)cc1-c1c(Br)cnn1C
Activity [6]: Active | IC50 [1]: 0.251 nM | pKi [2]: 9.60 | Tmax [7]: 4 h | Cmax [8]: 85 ng/mL | half-life [9]: 2 h | AUC(0-inf) [10]: 507 ng·h/mL | ED50 [11]: 0.7 mg/kg | Activity [15]: Active | Activity [16]: Active | pKi [4]: 7.50

COc1ccc(NC(=O)Nc2ccc(C(F)(F)F)cc2)cc1-c1c(Br)cnn1C
IC50 [1]: 1.58 nM | pKi [5]: 9.50 | pKi [4]: 8.40

COc1ccc(NC(=O)Nc2ccc(Cl)cc2)cc1-c1c(Br)cnn1C(C)C
IC50 [1]: 1.26 nM | pKi [2]: 9.30 | pKi [3]: 8.60

COc1ccc(NC(=O)Nc2ccc(F)c(F)c2)cc1-c1c(F)cnn1C
IC50 [1]: 2.51 nM | pKi [2]: 8.90 | pKi [4]: 6.40

COc1ccc(NC(=O)Nc2cccc(C#N)c2)cc1-c1c(Br)cnn1C
IC50 [1]: 6.31 nM | pKi [2]: 9.30 | pKi [4]: 7.20

COc1ccc(NC(=O)Nc2cccc(C(F)(F)F)c2)cc1-c1c(Br)cnn1C
IC50 [1]: 0.398 nM | pKi [3]: 7.80 | pKi [5]: 9.40

Cn1ncc(Br)c1-c1cc(NC(=O)Nc2ccc(Cl)cc2)ccc1OCCc1ccccc1
IC50 [1]: 50.1 nM | pKi [3]: 6.10 | pKi [5]: 8.20

COc1ccc(NC(=O)Nc2cc(C(F)(F)F)cc(C(F)(F)F)c2)cc1-c1c(Br)cnn1C
IC50 [1]: 2 nM | pKi [5]: 9.40 | pKi [4]: 7.50
